From ChEMBL document CHEMBL3734720, “Synthesis of thiophene-thiosemicarbazone derivatives and evaluation of their in vitro and in vivo antitumor activities” (Eur J Med Chem, 2015)

Tests used:
[1] = Antiproliferative activity against human UACC62 cells assessed as growth inhibition after 48 hrs by SRB assay; assay type: functional; settings: UACC-62, 48 h
In short: (§1)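 Cells exposed 48 h at 37 °C, 5% CO2 to 0.25, 2.5, 25 and 250 µg/mL in DMSO/RPMI (final DMSO 0.1%); doxorubicin standard at 0.025–25 µg/mL. Plates fixed with 50% TCA before (T0) and after treatment; protein content read by sulforhodamine B at 540 nm. GI50 (µM) from nonlinear regression of concentration–response curves; triplicate.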

U-251 = assay: Antiproliferative activity against human U251 cells assessed as growth inhibition after 48 hrs by SRB assay; assay type: functional; settings: U-251, 48 h; in short: as §1
MCF7 = assay: Antiproliferative activity against human MCF7 cells assessed as growth inhibition after 48 hrs by SRB assay; assay type: functional; settings: MCF7, 48 h; in short: as §1
HT-29 = assay: Antiproliferative activity against human HT-29 cells assessed as growth inhibition after 48 hrs by SRB assay; assay type: functional; settings: HT-29, 48 h; in short: as §1
[2] = Antiproliferative activity against human PC3 cells assessed as growth inhibition after 48 hrs by SRB assay; assay type: functional; settings: PC-3, 48 h; in short: as §1
786-0 [3] = assay: Antiproliferative activity against human 786-0 cells assessed as growth inhibition after 48 hrs by SRB assay; assay type: functional; settings: 786-0, 48 h; in short: as §1
[4] = Antiproliferative activity against human HaCaT cells assessed as growth inhibition after 48 hrs by SRB assay; assay type: cell-based; in short: as §1
[5] = Antiproliferative activity against human NCI-ADR-RES cells assessed as growth inhibition after 48 hrs by SRB assay; assay type: functional; in short: as §1
NCI-H460 = assay: Antiproliferative activity against human NCI-H460 cells assessed as growth inhibition after 48 hrs by SRB assay; assay type: functional; settings: NCI-H460, 48 h; in short: as §1
K562 = assay: Antiproliferative activity against human K562 cells assessed as growth inhibition after 48 hrs by SRB assay; assay type: functional; settings: K562, 48 h; in short: as §1
[6] = Antitumor activity against mouse EAT implanted in Balb/C mouse assessed as change in paw volume at 3 mg/kg, ip administered on day 3 post tumor inoculation measured on day 9 by plethysmometer analysis (reference value: 95.5 +/- 5.2%); assay type: functional
[7] = Antitumor activity against mouse EAT implanted in Balb/C mouse assessed as change in paw volume at 3 mg/kg, ip administered on day 3 post tumor inoculation measured on day 6 by plethysmometer analysis (reference value: 86.1 +/- 5.7%); assay type: functional
[8] = Antitumor activity against mouse EAT implanted in Balb/C mouse assessed as change in paw volume at 3 mg/kg, ip administered on day 3 post tumor inoculation measured on day 15 by plethysmometer analysis (reference value: 166.5 +/- 6.0%); assay type: functional
[9] = Antitumor activity against mouse EAT implanted in Balb/C mouse assessed as change in paw volume at 3 mg/kg, ip administered on day 3 post tumor inoculation measured on day 12 by plethysmometer analysis (reference value: 125.5 +/- 7.5%); assay type: functional
[10] = Antitumor activity against mouse EAT implanted in Balb/C mouse assessed as change in paw volume at 3 mg/kg, ip administered on day 3 post tumor inoculation measured on day 3 by plethysmometer analysis (reference value: 40.2 +/- 7.0%); assay type: functional
786-0 [11] = assay: Cell cycle arrest in human 786-0 cells assessed as accumulation at S phase at 1.25 nM after 24 hrs by propidium iodide based flow cytometric analysis (reference value: 14.6 +/- 1.3%); assay type: functional
786-0 [12] = assay: Cell cycle arrest in human 786-0 cells assessed as accumulation at Sub G1 phase at 1.25 nM after 24 hrs by propidium iodide based flow cytometric analysis (reference value: 3.0 +/- 0.7%); assay type: functional
786-0 [13] = assay: Cell cycle arrest in human 786-0 cells assessed as accumulation at G2/M phase at 1.25 nM after 24 hrs by propidium iodide based flow cytometric analysis (reference value: 35.7 +/- 0.9%); assay type: functional
786-0 [14] = assay: Cell cycle arrest in human 786-0 cells assessed as reduction in G1 phase at 1.25 nM after 24 hrs by propidium iodide based flow cytometric analysis (reference value: 46.7 +/- 0.8%); assay type: functional; design: scale not given: the % may be the effect or the level left
[15] = Antitumor activity against mouse EAT implanted in Balb/C mouse assessed as change in paw volume at 40 mg/kg, po administered on day 3 post tumor inoculation measured on day 9 by plethysmometer analysis (reference value: 95.5 +/- 5.2%); assay type: functional
[16] = Antitumor activity against mouse EAT implanted in Balb/C mouse assessed as change in paw volume at 40 mg/kg, po administered on day 3 post tumor inoculation measured on day 12 by plethysmometer analysis (reference value: 125.5 +/- 7.5%); assay type: functional
[17] = Antitumor activity against mouse EAT implanted in Balb/C mouse assessed as change in paw volume at 40 mg/kg, po administered on day 3 post tumor inoculation measured on day 3 by plethysmometer analysis (reference value: 40.2 +/- 7.0%); assay type: functional
[18] = Antitumor activity against mouse EAT implanted in Balb/C mouse assessed as change in paw volume at 40 mg/kg, po administered on day 3 post tumor inoculation measured on day 15 by plethysmometer analysis (reference value: 166.5 +/- 6.0%); assay type: functional
[19] = Antitumor activity against mouse EAT implanted in Balb/C mouse assessed as change in paw volume at 40 mg/kg, po administered on day 3 post tumor inoculation measured on day 6 by plethysmometer analysis (reference value: 86.1 +/- 5.7%); assay type: functional

SMILES	GI50 [1]	GI50 (U-251)	GI50 (MCF7)	GI50 (HT-29)	GI50 [2]	GI50 (786-0 [3])	GI50 at 48 h [4]	GI50 [5]	GI50 (NCI-H460)	GI50 (K562)	also measured
COc1ccc(NC(=S)N/N=C/c2cccs2)cc1	> 100 µM	> 100 µM	> 100 µM	> 100 µM	> 100 µM	> 100 µM	> 100 µM	> 100 µM	> 100 µM	1.7 µM	
S=C(N/N=C/c1cccs1)Nc1ccc(Cl)cc1	15.8 µM	8.3 µM	> 100 µM	> 100 µM	> 100 µM	7.4 µM	14.7 µM	2.8 µM	> 100 µM	2 µM	
S=C(N/N=C/c1cccs1)Nc1ccccc1	> 100 µM	74.7 µM	94.6 µM	> 100 µM	> 100 µM	50.4 µM	> 100 µM	> 100 µM	> 100 µM	16.7 µM	
S=C(N/N=C/c1cccs1)Nc1cccnc1	> 100 µM	26 µM	> 100 µM	> 100 µM	> 100 µM	5.6 µM	45.4 µM	> 100 µM	45.9 µM	16.4 µM	
Cc1ccc(NC(=S)N/N=C/c2cccs2)cc1	16.8 µM	12.6 µM	38.6 µM	> 100 µM	29.7 µM	19.5 µM	17.6 µM	4.8 µM	80.6 µM	< 0.9 µM	
S=C(NCCc1ccccc1)N/N=C/c1cccs1	> 100 µM	> 100 µM	> 100 µM	> 100 µM	> 100 µM	> 100 µM	> 100 µM	> 100 µM	> 100 µM	> 100 µM	
CCc1ccc(NC(=S)N/N=C/c2cccs2)cc1	> 100 µM	> 100 µM	> 100 µM	> 100 µM	> 100 µM	82.6 µM	17.6 µM	> 100 µM	> 100 µM	1.6 µM	
C=CCNC(=S)N/N=C/c1cccs1	> 100 µM	> 100 µM	> 100 µM	> 100 µM	> 100 µM	21.2 µM	> 100 µM	> 100 µM	> 100 µM	6 µM	
S=C(N/N=C/c1cccs1)Nc1cccc2ccccc12	> 100 µM	12.7 µM	> 100 µM	> 100 µM	> 100 µM	15.2 µM	82.4 µM	6.6 µM	> 100 µM	1.8 µM	
COc1cccc2c1C(=O)c1c(O)c3c(c(O)c1C2=O)C[C@@](O)(C(=O)CO)C[C@@H]3O[C@H]1C[C@H](N)[C@H](O)[C@H](C)O1 [DOXORUBICIN]	0.05 µM	< 0.046 µM	< 0.046 µM	0.3 µM	0.13 µM	< 0.046 µM	< 0.046 µM	0.21 µM	< 0.046 µM	< 0.046 µM	Activity [6]: 69.8%; Activity [7]: 55.6%; Activity [8]: 97.9%; Activity [9]: 39.6%; Activity [10]: 43.7%
COc1cc2c(c(OC)c1OC)-c1ccc(OC)c(=O)cc1[C@@H](NC(C)=O)CC2 [COLCHICINE]											Activity (786-0 [11]): 12.6%; Activity (786-0 [12]): 8.9%; Activity (786-0 [13]): 57.5%; Activity (786-0 [14]): 21.5%
CN1C(C(=O)Nc2ccccn2)=C(O)c2ccccc2S1(=O)=O [PIROXICAM]											Activity [15]: 52.3%; Activity [16]: 34.9%; Activity [17]: 42.2%; Activity [18]: 47.3%; Activity [19]: 57.2%
